Assay results taken from ChEMBL document CHEMBL1143384, “Discovery of novel inhibitors of Trypanosoma cruzi trans-sialidase from in silico screening” (Bioorg Med Chem Lett, 2009).
Activity calls are given as the source filed them. No cut-off for these calls is given here.

Legend:
[1] = biological target: T1, Trans-sialidase (Trypanosoma cruzi) (UniProt Q26966); assay: Inhibition of Trypanosoma cruzi trans-Sialidase at 0.1 mM by MuNANA assay
T1 sequence (whole entry): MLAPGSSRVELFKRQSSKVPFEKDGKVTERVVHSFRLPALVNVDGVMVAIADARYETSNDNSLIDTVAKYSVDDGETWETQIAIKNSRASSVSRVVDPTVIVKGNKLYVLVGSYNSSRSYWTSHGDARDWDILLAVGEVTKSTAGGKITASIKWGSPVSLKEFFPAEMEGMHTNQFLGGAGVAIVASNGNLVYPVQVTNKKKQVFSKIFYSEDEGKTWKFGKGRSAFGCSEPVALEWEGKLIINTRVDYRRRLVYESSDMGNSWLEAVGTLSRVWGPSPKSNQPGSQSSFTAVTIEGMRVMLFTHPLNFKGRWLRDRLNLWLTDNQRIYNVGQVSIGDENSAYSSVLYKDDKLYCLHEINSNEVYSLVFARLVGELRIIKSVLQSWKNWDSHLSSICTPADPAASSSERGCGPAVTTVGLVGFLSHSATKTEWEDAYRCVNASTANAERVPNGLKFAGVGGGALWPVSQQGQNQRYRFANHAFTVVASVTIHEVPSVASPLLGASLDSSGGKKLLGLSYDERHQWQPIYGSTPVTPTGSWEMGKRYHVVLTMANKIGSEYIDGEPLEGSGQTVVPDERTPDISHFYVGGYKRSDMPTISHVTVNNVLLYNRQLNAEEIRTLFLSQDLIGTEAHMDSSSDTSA
Outline: (§1)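 Recombinant TcTS in a continuous fluorimetric assay in 96-well format, with 4-methylumbelliferyl sialoside (MuNANA) as substrate, following sialic acid hydrolysis. Compounds were first screened at 1 mM, or at the highest concentration their solubility allowed, in triplicate. IC50 was then determined in the same assay for compounds inhibiting more than 50%.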

Trans-sialidase [2] = biological target: T2, Trans-sialidase (Trypanosoma cruzi, UniProt Q26966); assay: Inhibition of Trypanosoma cruzi trans-Sialidase by TIA assay
T2 sequence (Q26966 whole entry): T1 sequence (whole entry)
Outline: (§2)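 Trans-sialidase inhibition assay (TIA), which measures sialic acid transfer from sialyllactose as donor to 14C-radiolabelled lactose as acceptor.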

[3] = biological target: T1, Trans-sialidase (Trypanosoma cruzi); assay: Inhibition of Trypanosoma cruzi trans-Sialidase at 1 mM by MuNANA assay; outline: as §1
Trans-sialidase [4] = biological target: T2, Trans-sialidase; assay: Inhibition of Trypanosoma cruzi trans-Sialidase by MuNANA assay; outline: as §1
Trans-sialidase [5] = biological target: T2, Trans-sialidase; assay: Inhibition of Trypanosoma cruzi trans-Sialidase; outline: as §1
[6] = biological target: T1, Trans-sialidase (Trypanosoma cruzi); assay: Inhibition of Trypanosoma cruzi trans-Sialidase at 0.5 mM by MuNANA assay; outline: as §1
[7] = biological target: T1, Trans-sialidase (Trypanosoma cruzi); assay: Inhibition of Trypanosoma cruzi trans-Sialidase at 0.05 mM by MuNANA assay; outline: as §1
[8] = biological target: T1, Trans-sialidase (Trypanosoma cruzi); assay: Inhibition of Trypanosoma cruzi trans-Sialidase at 0.025 mM by MuNANA assay; outline: as §1
[9] = biological target: T1, Trans-sialidase (Trypanosoma cruzi); assay: Inhibition of Trypanosoma cruzi trans-Sialidase at 1 mM by TIA assay; outline: as §2
[10] = biological target: T1, Trans-sialidase (Trypanosoma cruzi); assay: Inhibition of Trypanosoma cruzi trans-Sialidase at 0.125 mM by MuNANA assay; outline: as §1
[11] = biological target: T1, Trans-sialidase (Trypanosoma cruzi); assay: Inhibition of Trypanosoma cruzi trans-Sialidase at 0.01 mM by MuNANA assay; outline: as §1

| inhibition [3] [%] | IC50 (Trans-sialidase [4]) [µM] | SMILES | further results |
| --- | --- | --- | --- |
| 23 |  | Cc1c(NS(=O)(=O)c2cccc(C(=O)NCc3ccncc3)c2)c(=O)n(-c2ccccc2)n1C |  |
| 50 |  | COCCNC(=O)c1ccc(NS(=O)(=O)c2cc(Cl)sc2Cl)cc1 |  |
| 23 |  | CC1(C)SC2c3ccccc3C(=O)N2C1C(=O)NC(Cc1c[nH]c2ccccc12)C(=O)O (stereo unspecified) |  |
| 91 | 310 | COc1cccc(/C=C(\CC(=O)O)c2nc3ccccc3s2)c1 |  |
| 82 | 280 | Cc1ccc(S(=O)(=O)Nc2nnc(SCC(=O)Nc3ccc4c(c3)OCO4)s2)cc1 |  |

More lines, now with the values behind:

| SMILES | inhibition [3] [%] | IC50 (Trans-sialidase [4]) [µM] | further results |
| --- | --- | --- | --- |
| O=C(O)C/C(=C\c1cccc(O)c1)c1nc2ccccc2s1 |  |  | inhibition [1]: 30%; IC50 (Trans-sialidase [2]): 520 µM |
| CCOc1ccccc1/C=C(\CC(=O)O)c1nc2ccccc2s1 | 90 | 160 | IC50 (Trans-sialidase [2]): 420 µM |
| CC(=O)Nc1ccc(C(=O)O)nc1N |  |  | IC50 (Trans-sialidase [5]): 440 µM |
| O=C(O)c1ccccc1C(=O)NCCCc1c(C(=O)O)[nH]c2cc3c(cc12)OCCO3 | 36 |  |  |
| CC(=O)N[C@H]1[C@H]([C@H](O)[C@H](O)CO)OC(C(=O)O)=C[C@@H]1O [NEU5AC2EN] |  |  | Ki (Trans-sialidase [5]): 12300 µM |
| O=c1[nH]c(O)c(C(c2ccc3c(c2)CN2CCOCC2O3)c2c(O)[nH]c(=O)[nH]c2=O)c(=O)[nH]1 (stereo unspecified) |  |  | inhibition [6]: 28% |
| COc1ccc(CC(=O)Nc2ccc(S(=O)(=O)Nc3nc(C)cc(C)n3)cc2)cc1 |  |  | inhibition [6]: 42% |
| CC(=O)c1sc(C(C)(C)C)cc1NC(=O)c1ccccc1C(=O)O | 84 | 270 |  |
| COc1cc(C2C(C(=O)c3ccc4c(c3)OCCO4)=C(O)C(=O)N2CCCN(C)C)cc(OC)c1OC (stereo unspecified) |  |  | inhibition [6]: 41% |
| Cc1ncc(COP(=O)(O)O)c(C=O)c1O [PYRIDOXAL PHOSPHATE ANHYDROUS] |  |  | Ki (Trans-sialidase [5]): 7300 µM |
| CCCOC(=O)c1c(NC(=O)C2CCCCC2C(=O)O)sc(C)c1C (stereo unspecified) | 87 | 210 |  |
| OC[C@H]1O[C@@H](O[C@@H]2[C@@H](CO)O[C@](O)(CO)[C@H]2O)[C@H](O)[C@@H](O)[C@H]1O [LACTULOSE] |  |  | IC50 (Trans-sialidase [5]): 570 µM |
| CC(=O)N[C@H]1C(O)CC(P(=O)(O)CCO[C@H]2[C@@H](O)[C@@H](CO)OC(O)[C@@H]2O)=C[C@@H]1O (single isomer, unassigned) |  |  | IC50 (Trans-sialidase [5]): 1500 µM |
| CC(=O)Nc1ccc(C(=O)O)cc1CO |  |  | IC50 (Trans-sialidase [5]): 540 µM |
| COc1ccc(Nc2nc3ccccc3nc2NS(=O)(=O)c2ccc(NC(C)=O)cc2)c(OC)c1 |  |  | inhibition [7]: 32% |
| CCOP(=O)(O)C1=C[C@H](O)[C@@H](NC(C)=O)[C@H](OCCO)C1 |  |  | IC50 (Trans-sialidase [5]): 5000 µM |

| SMILES | inhibition [3] [%] | IC50 (Trans-sialidase [4]) [µM] | further results |
| --- | --- | --- | --- |
| COc1ccc(C(CC(=O)O)NC(=O)COc2cc(C)ccc2C)cc1OC (stereo unspecified) | 30 |  |  |
| O=C(O)C/C(=C\c1cccc(F)c1)c1nc2ccccc2s1 | 94 | 120 |  |
| CC(=O)Nc1ccc(S(=O)(=O)Nc2nc3n(n2)C(c2ccc(Cl)cc2)C=C(c2ccccc2)N3)cc1 (stereo unspecified) |  |  | Activity [8]: inactive |
| CC(=O)c1sccc1NC(=O)c1ccccc1C(=O)O | 79 | 290 | inhibition [9]: 32% |
| CC(=O)Nc1ccc(S(=O)(=O)Nc2nc(-c3ccccc3)c(-c3ccccc3)o2)cc1 |  |  | inhibition [10]: 22% |
| COc1ccc(NC(=O)CC2(CC(=O)O)CCCCC2)cc1OC |  |  | Activity [3]: inactive |
| Cc1ccc(C)c(/C=C(\CC(=O)O)c2nc3ccccc3s2)c1 | 91 | 120 |  |
| COc1cccc(CNC(=O)Cc2c(C(=O)O)[nH]c3ccc(Cl)cc23)c1 |  |  | inhibition [6]: 57% |
| CCn1nc(NS(=O)(=O)c2ccc(C)cc2)c2cc3cc(C)ccc3nc21 |  |  | Activity [11]: inactive |
| O=C(O)CC(C(=O)Nc1cc(C(F)(F)F)cc(C(F)(F)F)c1)C1=CCCCC1 (stereo unspecified) | 32 |  |  |
| O=C(O)C1CC=C(Cl)CC1C(=O)NCC1OCCc2ccccc21 (stereo unspecified) | 26 |  |  |
| O=C(O)C/C(=C\c1cccc(C(F)(F)F)c1)c1nc2ccccc2s1 | 92 | 150 |  |
| COc1ccc(/C=C(\CC(=O)O)c2nc3ccccc3s2)cc1OC |  | 180 | inhibition [6]: 84% |
| COC(=O)c1ccc(Oc2ccc(C(F)(F)F)cc2NC(=O)c2ccccc2C(=O)O)s1 | 21 |  |  |
| CC(C)Oc1ccccc1/C=C(\CC(=O)O)c1nc2ccccc2s1 | 92 | 150 | IC50 (Trans-sialidase [2]): 290 µM |
